Source: ChEMBL document CHEMBL5705905, “Pharmacological targeting of kinases MST1 and MST2 augments tissue repair and regeneration” (Sci Transl Med, 2016)
Active and inactive are the calls of the source. No cut-off for these calls is given here.

Assays:
[1] = target: T1, Serine/threonine-protein kinase 3 (Homo sapiens, UniProt Q13188); test: Inhibition of recombinant His-tagged full-length MST2 (unknown origin) expressing in Escherichia coli assessed as GST-tagged MOB1a phosphorylation level incubated for 30 mins by immunoblot analysis
T1 sequence (Q13188 whole entry): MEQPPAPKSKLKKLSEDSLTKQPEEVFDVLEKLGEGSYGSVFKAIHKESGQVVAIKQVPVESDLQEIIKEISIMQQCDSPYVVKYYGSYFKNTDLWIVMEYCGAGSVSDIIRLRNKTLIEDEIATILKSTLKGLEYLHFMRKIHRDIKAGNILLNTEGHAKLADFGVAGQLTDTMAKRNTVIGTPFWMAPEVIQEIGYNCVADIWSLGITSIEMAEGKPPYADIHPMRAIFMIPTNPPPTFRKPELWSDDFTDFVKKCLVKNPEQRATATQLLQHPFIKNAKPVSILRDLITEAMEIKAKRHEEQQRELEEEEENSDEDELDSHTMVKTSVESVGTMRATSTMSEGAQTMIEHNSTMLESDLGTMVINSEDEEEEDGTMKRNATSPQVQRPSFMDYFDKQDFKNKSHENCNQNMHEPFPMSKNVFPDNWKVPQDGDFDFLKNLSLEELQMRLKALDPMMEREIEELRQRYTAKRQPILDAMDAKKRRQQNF

Mus musculus [2] = test: Protection against APAP induced liver injury in mouse assessed as liver centrilobular necrosis at 250 mg/kg, ip administered at 3.5 hrs; type: functional, organism-based
Mus musculus [3] = test: Protection against APAP induced liver injury in mouse assessed as decrease in ALT level at 250 mg/kg, ip administered at 1.5 hrs; type: functional, organism-based; settings: Serum
Mus musculus [4] = test: Protection against APAP induced liver injury in mouse assessed as liver centrilobular necrosis at 250 mg/kg, ip administered at 2.5 hrs; type: functional, organism-based
Mus musculus [5] = test: Protection against APAP induced liver injury in mouse assessed as liver centrilobular necrosis at 250 mg/kg, ip administered at 1.5 hrs; type: functional
Procedure, shortened: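 Wild-type mice were given APAP orally. NAC at 250 mg/kg was then injected intraperitoneally at 1.5, 2.5 or 3.5 h after APAP. Liver centrilobular necrosis was then assessed.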

Mus musculus [6] = test: Protection against APAP induced liver injury in mouse assessed as decrease in ALT level at 250 mg/kg, ip administered at 2.5 hrs; type: functional, organism-based; settings: Serum

In the case of CN1CCC(NS(=O)(=O)c2ccc(Nc3ncc4c(n3)N(C)c3ccsc3C(=O)N4C)cc2)CC1, the IC50 [1] is reported as 3840 nM.
Compound CSc1ccc(Nc2ncc3c(n2)N(C)c2ccsc2C(=O)N3C)cc1 has an IC50 [1] of 1160 nM.
Compound CN1C(=O)c2sccc2N(C)c2nc(Nc3ccc(S(=O)(=O)NC4CC4)cc3)ncc21 has an IC50 [1] of 207 nM.
In the case of CC(=O)N[C@@H](CS)C(=O)O [ACETYLCYSTEINE], the Activity (Mus musculus [2]) is reported as “inactive”, the Activity (Mus musculus [3]) is reported as “Active” and the Activity (Mus musculus [4]) is reported as “inactive”. For the same compound, the Activity (Mus musculus [5]) was “Active”, the Activity (Mus musculus [5]; record 2) was 80% and the Activity (Mus musculus [6]) was “Active”.
In the case of CN1C(=O)c2sccc2N(C)c2nc(Nc3ccc(S(C)(=O)=O)cc3)ncc21, the IC50 [1] is reported as 596 nM.
